Values joined by “and” are separate entries in the source; they are usually repeats but may differ in a detail not shown here. Equal entries are not always repeated.
How the values were obtained:
HEK-293T = experiment: Multiplex assay against HEK293T; assay type: toxicity, cell-based; settings: human, number of replicates 2
How it was run: (§1)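 Live cells were stained at seeding with Hoechst33342, BioTracker Green Microtubule Cytoskeleton Dye, MitoTracker Red and Annexin V Alexa Fluor 680, then imaged on a CQ1 microscope at 37°C and 5% CO2 after compound addition. CellPathfinder machine-learning gating split cells into Hoechst high-intensity objects or normal cells. Normal cells were split into healthy, pyknosed or fragmented nuclei, and pyknosed cells into mitotic or apoptotic. Tubulin, mitochondrial-mass and membrane-permeability phenotypes are per cents of healthy-nucleus cells.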

U2OS = experiment: Multiplex assay against U2OS; assay type: toxicity, cell-based; settings: human, number of replicates 2; how it was run: as §1
[1] = 12 h, 1 µM, compound concentration 1 uM
[2] = 12 h, 10 µM, compound concentration 10 uM
[3] = 24 h, 1 µM, compound concentration 1 uM
[4] = 24 h, 10 µM, compound concentration 10 uM
[5] = 48 h, 1 µM, compound concentration 1 uM
[6] = 48 h, 10 µM, compound concentration 10 uM

COCCNC1CCC(Nc2cc(-c3csc(NCC4(C#N)CCOCC4)n3)c(Cl)cn2)CC1 (configuration not stated)
Population Apoptotic (%) (HEK-293T; [1]): 38% and 65% | Population Fragmented Nuclei (%) (HEK-293T; [1]): 4% and 2% | Population Healthy Nuclei (%) (HEK-293T; [1]): 81% and 83% | Population Hoechst High Intensity Objects (%) (HEK-293T; [1]): 7% and 9% | Population Membrane Permeable-Phenotype (%) (HEK-293T; [1]): 3% and 2% | Population Mitochondria Different-Phenotype (%) (HEK-293T; [1]): 50% and 51% | Population Mitotic Cells (%) (HEK-293T; [1]): 61% and 34% | Population Normal (%) (HEK-293T; [1]): 92% and 90% | Population Pyknosed Nuclei (%) (HEK-293T; [1]): 13% and 14% | Population Tubulin-Different-Phenotype (%) (HEK-293T; [1]): 76% and 80% | Total Cell Count (HEK-293T; [1]): 472 and 403 | Population Apoptotic (%) (HEK-293T; [2]): 74% and 66% | Population Fragmented Nuclei (%) (HEK-293T; [2]): 1% and 2% | Population Healthy Nuclei (%) (HEK-293T; [2]): 77% and 83% | Population Hoechst High Intensity Objects (%) (HEK-293T; [2]): 10% and 12% | Population Membrane Permeable-Phenotype (%) (HEK-293T; [2]): 2% and 3% | Population Mitochondria Different-Phenotype (%) (HEK-293T; [2]): 69% and 65% | Population Mitotic Cells (%) (HEK-293T; [2]): 25% and 33% | Population Normal (%) (HEK-293T; [2]): 89% and 87% | Population Pyknosed Nuclei (%) (HEK-293T; [2]): 20% and 14% | Population Tubulin-Different-Phenotype (%) (HEK-293T; [2]): 96% and 94% | Total Cell Count (HEK-293T; [2]): 313 and 412 | Population Apoptotic (%) (HEK-293T; [3]): 48% and 66% | Population Fragmented Nuclei (%) (HEK-293T; [3]): 2% and 4% | Population Healthy Nuclei (%) (HEK-293T; [3]): 88% and 83% | Population Hoechst High Intensity Objects (%) (HEK-293T; [3]): 13% and 16% | Population Membrane Permeable-Phenotype (%) (HEK-293T; [3]): 1% and 2% | Population Mitochondria Different-Phenotype (%) (HEK-293T; [3]): 62% and 58% | Population Mitotic Cells (%) (HEK-293T; [3]): 51% and 33% | Population Normal (%) (HEK-293T; [3]): 86% and 83% | Population Pyknosed Nuclei (%) (HEK-293T; [3]): 8% and 12% | Population Tubulin-Different-Phenotype (%) (HEK-293T; [3]): 72% and 74% | Total Cell Count (HEK-293T; [3]): 431 and 359 | Population Apoptotic (%) (HEK-293T; [4]): 91% and 67% | Population Fragmented Nuclei (%) (HEK-293T; [4]): 3% | Population Healthy Nuclei (%) (HEK-293T; [4]): 82% and 87% | Population Hoechst High Intensity Objects (%) (HEK-293T; [4]): 15% and 21% | Population Membrane Permeable-Phenotype (%) (HEK-293T; [4]): 2% | Population Mitochondria Different-Phenotype (%) (HEK-293T; [4]): 81% and 75% | Population Normal (%) (HEK-293T; [4]): 84% and 78% | Population Pyknosed Nuclei (%) (HEK-293T; [4]): 14% and 8% | Population Tubulin-Different-Phenotype (%) (HEK-293T; [4]): 93% and 92% | Total Cell Count (HEK-293T; [4]): 294 and 402 | Population Apoptotic (%) (HEK-293T; [5]): 55% and 65% | Population Fragmented Nuclei (%) (HEK-293T; [5]): 1% and 5% | Population Healthy Nuclei (%) (HEK-293T; [5]): 91% and 84% | Population Hoechst High Intensity Objects (%) (HEK-293T; [5]): 14% and 17% | Population Membrane Permeable-Phenotype (%) (HEK-293T; [5]): 1% and 2% | Population Mitochondria Different-Phenotype (%) (HEK-293T; [5]): 71% and 68% | Population Mitotic Cells (%) (HEK-293T; [5]): 45% and 34% | Population Normal (%) (HEK-293T; [5]): 85% and 82% | Population Pyknosed Nuclei (%) (HEK-293T; [5]): 7% and 9% | Population Tubulin-Different-Phenotype (%) (HEK-293T; [5]): 75% | Total Cell Count (HEK-293T; [5]): 317 and 304 | Population Apoptotic (%) (HEK-293T; [6]): 92% and 82% | Population Fragmented Nuclei (%) (HEK-293T; [6]): 1% and 4% | Population Healthy Nuclei (%) (HEK-293T; [6]): 78% and 85% | Population Hoechst High Intensity Objects (%) (HEK-293T; [6]): 13% and 22% | Population Membrane Permeable-Phenotype (%) (HEK-293T; [6]): 3% and 1% | Population Mitochondria Different-Phenotype (%) (HEK-293T; [6]): 85% and 82% | Population Mitotic Cells (%) (HEK-293T; [6]): 7% and 17% | Population Normal (%) (HEK-293T; [6]): 86% and 77% | Population Pyknosed Nuclei (%) (HEK-293T; [6]): 19% and 9% | Population Tubulin-Different-Phenotype (%) (HEK-293T; [6]): 95% and 90% | Total Cell Count (HEK-293T; [6]): 237 and 368 | Population Apoptotic (%) (U2OS; [1]): 45% and 87% | Population Fragmented Nuclei (%) (U2OS; [1]): 17% and 9% | Population Healthy Nuclei (%) (U2OS; [1]): 34% and 40% | Population Hoechst High Intensity Objects (%) (U2OS; [1]): 0% | Population Mitochondria Different-Phenotype (%) (U2OS; [1]): 7% | Population Normal (%) (U2OS; [1]): 100% and 99% | Population Pyknosed Nuclei (%) (U2OS; [1]): 48% and 49% | Population Tubulin-Different-Phenotype (%) (U2OS; [1]): 57% and 58% | Population Apoptotic (%) (U2OS; [2]): 83% and 89% | Population Fragmented Nuclei (%) (U2OS; [2]): 10% | Population Hoechst High Intensity Objects (%) (U2OS; [2]): 2% and 1% | Population Mitochondria Different-Phenotype (%) (U2OS; [2]): 40% and 66% | Population Mitotic Cells (%) (U2OS; [2]): 16% and 10% | Population Normal (%) (U2OS; [2]): 97% and 98% | Population Pyknosed Nuclei (%) (U2OS; [2]): 40% and 78% | Population Tubulin-Different-Phenotype (%) (U2OS; [2]): 50% | Population Apoptotic (%) (U2OS; [3]): 59% and 94% | Population Fragmented Nuclei (%) (U2OS; [3]): 13% and 9% | Population Healthy Nuclei (%) (U2OS; [3]): 25% and 26% | Population Hoechst High Intensity Objects (%) (U2OS; [3]): 0% and 3% | Population Membrane Permeable-Phenotype (%) (U2OS; [3]): 0% and 14% | Population Mitochondria Different-Phenotype (%) (U2OS; [3]): 0% and 11% | Population Normal (%) (U2OS; [3]): 100% and 96% | Population Pyknosed Nuclei (%) (U2OS; [3]): 61% and 63% | Population Tubulin-Different-Phenotype (%) (U2OS; [3]): 55% | Population Apoptotic (%) (U2OS; [4]): 91% | Population Fragmented Nuclei (%) (U2OS; [4]): 9% and 6%

Reference: ChEMBL document CHEMBL5303300, “EUbOPEN Chemogenomics Library - Multiplex” (2023)
